In ChEMBL document CHEMBL1132955 (J Med Chem, 2000):

What was measured:
[1] = test system: Human alphaherpesvirus 3; test: (§1) cytostatic concentration required to reduce the HEL cell number by 50%. after 5 days in the absence of virus; type: functional; details: Human alphaherpesvirus 3, t, 120 h
In short: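 HEL fibroblasts, grown in MEM with 10% inactivated FCS, 1% L-glutamine and 0.3% sodium bicarbonate, were treated in 96-well cultures with varying compound concentrations for 5 days without virus. Cells were then trypsinized and counted with a Coulter counter. The value is the concentration giving 50% reduction in cell number.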

[2] = test system: Human alphaherpesvirus 3; test: (§2) Minimal cytotoxic concentration, the concentration required to cause a microscopically visible alteration of normal cell morphology.; type: functional; details: Human alphaherpesvirus 3, t
[3] = test system: Human alphaherpesvirus 3; test: Evaluated for the anti-VZV, the concentration of compounds in uM required to reduce VZVTK-YS-R ( thymidine kinase-deficient strain ) plaque formation after 5 days in HEL cell cultures compared to untreated controls.; type: functional, organism-based; details: Human alphaherpesvirus 3, tkys-r, 120 h
[4] = test system: Human alphaherpesvirus 3; test: Evaluated for the anti-VZV activity, the concentration of compounds in uM required to reduce VZV OKA Plaque formation after 5 days in HEL cell cultures compared to untreated controls.; type: functional, organism-based; details: Human alphaherpesvirus 3, oka, 120 h
In short: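 Confluent HEL fibroblasts infected with VZV at 20 PFU/well. Residual virus removed after 1-2 h adsorption. Cells then kept in MEM with 2% inactivated FCS, 1% L-glutamine and 0.3% sodium bicarbonate plus serial compound dilutions. OKA and YS strains are TK-competent; 07 and YS-R are TK-deficient.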

[5] = test system: Human alphaherpesvirus 3; test: Evaluated for the anti-VZV activity, the concentration of compounds in uM required to reduce VZV […] plaque formation after 5 days in HEL cell cultures compared to untreated controls.; type: functional, organism-based; details: Human alphaherpesvirus 3, ys, 120 h
[6] = test system: Human alphaherpesvirus 3; test: Evaluated for the anti-VZV, the concentration of compounds in uM required to reduce VZVTK-07 ( thymidine kinase-deficient strain ) plaque formation after 5 days in HEL cell cultures compared to untreated controls.; type: functional, organism-based; details: Human alphaherpesvirus 3, tk-07, HEL, 120 h
[7] = test system: Human alphaherpesvirus 3; test: as §2; type: functional
In short: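 Uninfected HEL cell cultures exposed to graded compound concentrations. Morphology inspected by microscope. MCC is the lowest concentration producing a visible change in normal cell morphology.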

[8] = test system: Human alphaherpesvirus 3; test: Evaluated for the anti-VZV activity, the concentration required to reduce VZV OKA plaque formation after 5 days in HEL cell cultures compared to untreated controls.; type: functional, organism-based; details: Human alphaherpesvirus 3, oka, 120 h
In short: (§3)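 Confluent HEL fibroblasts infected with VZV at 20 PFU/well. Residual virus removed after 1-2 h adsorption. Cells then kept in MEM with 2% inactivated FCS, 1% L-glutamine and 0.3% sodium bicarbonate plus serial compound dilutions. […] OKA and YS strains are TK-competent; 07 and YS-R are TK-deficient.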

[9] = test system: Human alphaherpesvirus 3; test: as §1; type: functional; details: Human alphaherpesvirus 3, HEL, 120 h
In short: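 HEL cells in 96-well plates treated with graded compound concentrations without virus for 5 days. Cells then trypsinized and counted with a Coulter counter.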

[10] = test system: Human alphaherpesvirus 3; test: Evaluated for the anti-VZV, the concentration required to reduce VZV TK -07 ( thymidine kinase-deficient strain ) plaque formation after 5 days in HEL cell cultures compared to untreated controls.; type: functional, organism-based; details: Human alphaherpesvirus 3, tk-07, HEL, 120 h; in short: as §3
[11] = test system: Human alphaherpesvirus 3; test: Evaluated for the anti-VZV activity, the concentration required to reduce VZV YS plaque formation after 5 days in HEL cell cultures compared to untreated controls.; type: functional, organism-based; details: Human alphaherpesvirus 3, ys, 120 h; in short: as §3
[12] = test system: Human alphaherpesvirus 3; test: Evaluated for the anti-VZV, the concentration required to reduce VZVTK-YS-R ( thymidine kinase-deficient strain ) plaque formation after 5 days in HEL cell cultures compared to untreated controls.; type: functional, organism-based; details: Human alphaherpesvirus 3, ys-r, 120 h; in short: as §3
[13] = test system: Human alphaherpesvirus 3; test: Evaluated for the anti-VZV activity, which is the concentration of compounds in uM required to reduce VZV YS plaque formation after 5 days in HEL cell cultures compared to untreated controls.; type: functional, organism-based; details: Human alphaherpesvirus 3, ys, 120 h; in short: as §3
[14] = test system: Human alphaherpesvirus 3; test: Evaluated for the anti-VZV activity, the concentration of compounds in uM required to reduce VZV TK-07 (thymidine kinase-deficient strain ) plaque formation after 5 days in HEL cell cultures compared to untreated controls.; details: Human alphaherpesvirus 3, tk-07, HEL, 120 h
[15] = test system: Human alphaherpesvirus 3; test: Evaluated for the anti-VZV, the concentration of compounds in uM required to reduce VZV TK-YS-R ( thymidine kinase-deficient strain ) plaque formation after 5 days in HEL cell cultures compared to untreated controls.; type: functional, organism-based; details: Human alphaherpesvirus 3, ys-r, 120 h; in short: as §3
[16] = test system: Human alphaherpesvirus 3; test: Evaluated for the anti-VZV activity, the concentration of compounds in uM required to reduce VZV OKA plaque formation after 5 days in HEL cell cultures compared to untreated controls.; type: functional, organism-based; details: Human alphaherpesvirus 3, oka, 120 h; in short: as §3

Structure (SMILES) | EC50 [3] [nM] | EC50 [4] [nM] | EC50 [5] [nM] | EC50 [6] [nM] | MCC [7] [µM] | CC50 [9] [nM] | also measured
O=c1[nH]c(=O)n([C@H]2C[C@H](O)[C@@H](CO)O2)cc1/C=C/Br [BRIVUDINE] | > 150000 | 3 | 3 | > 150000 |  |  | CC50 [1]: > 400000 nM; MCC [2]: > 400 µM
O=c1nc2oc(-c3ccccc3)cc2cn1[C@H]1C[C@H](O)[C@@H](CO)O1 |  |  |  |  | > 200 | > 200000 | EC50 [8]: 280 nM; EC50 [10]: > 200000 nM; EC50 [11]: 160 nM; EC50 [12]: 162000 nM
CCCCCCCCCCc1cc2cn([C@H]3C[C@H](O)[C@@H](CO)O3)c(=O)nc2o1 | > 50000 | 15 | 8 | > 50000 | > 50 | > 50000 | 
CCCCCCCCCc1cc2cn([C@H]3C[C@H](O)[C@@H](CO)O3)c(=O)nc2o1 | > 200000 | 20 | 20 | > 200000 | > 200 | > 200000 | 
O=c1nc2oc(-c3ccc(Cl)cc3)cc2cn1[C@H]1C[C@H](O)[C@@H](CO)O1 | > 50000 | 100 | 100 | > 50000 | 200 |  | 
Cc1ccc(-c2cc3cn([C@H]4C[C@H](O)[C@@H](CO)O4)c(=O)nc3o2)cc1 |  |  |  |  | > 200 | > 200000 | EC50 [13]: 60 nM; EC50 [14]: 103000 nM; EC50 [15]: > 200000 nM; EC50 [16]: 60 nM
CCCCCCCCc1ccc(-c2cc3cn([C@H]4C[C@H](O)[C@@H](CO)O4)c(=O)nc3o2)cc1 | > 20000 | 40 | 27 | > 20000 | > 20 | > 200000 | 
O=c1nc2oc(-c3ccc(Br)cc3)cc2cn1[C@H]1C[C@H](O)[C@@H](CO)O1 | > 50000 | 500 | 500 | > 50000 | 50 |  | 
Nc1nc2c(ncn2COCCO)c(=O)[nH]1 [ACYCLOVIR] |  |  |  |  | > 200 | > 200000 | 
CCCCCCCCc1cc2cn([C@H]3C[C@H](O)[C@@H](CO)O3)c(=O)nc2o1 | > 50000 |  | 24 | > 50000 | > 50 | > 50000 | EC50 [16]: 8 nM
